Screening data as filed in PubChem.
HUVEC inhibit = blocks proliferation of human endothelial cells; viability, % at 10 µM (by protocol); HUVEC proliferation, CellTiter-Glo luminescence, 72 h; active compounds read low; hit rate 1.1% among 86,000;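 active = viability at or below 30%; inactive = viability above 30%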;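 note: 100% = median luminescence of DMSO-only cell control wells on each plate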
Jurkat tox 60K = cytotoxicity toward Jurkat cells. Jurkat E6.1 viability, ATP luminescence, 48 h. inhibition, % at 4 µM. hit rate 1.2% among 56,000;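 active = inhibition above the mean inhibition of all tested compounds plus 3 SD, cut at about 28% in these data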
Fibroblast inh = blocks proliferation of human lung fibroblasts; LL 47 human lung fibroblast viability, ATP luminescence; active compounds read low; viability, % at 10 µM; hit rate 1.1% among 85,000;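 active = viability at or below 50% in the single dose screen; inactive = viability above 50%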;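 note: compound exposure lasted 72 h before the ATP readout; 100% = median luminescence of untreated cell-only wells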
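Benchmarks: Cell-only wells, no compound | Test system: LL 47 human lung fibroblasts, passage 12 or lower | Input: 1,150 cells/well | Measured by: CellTiter-Glo luminescence measuring cellular ATP | Medium: IMEM, 15% FBS supplement | Schedule: Overnight attachment after seeding, then 72 h compound exposure at 37 °C | Doses: Compound addition at 0.1% DMSO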
H69AR growth 86K = blocks growth of human H69AR lung tumor cells; H69AR lung tumor viability, ATP luminescence, 72 h; active compounds read low; viability, % at 10 µM; hit rate 6% among 85,000;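 active = viability at or below 40%; inactive = viability above 40%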;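 note: multidrug resistant small cell line overexpressing MRP-1 efflux transporter; 100% = mean luminescence of untreated control wells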
* = called active by the depositor; x = no result shown. In the library only some 6.6% were active in any assay of this set; here they are far more common.

SMILES	HUVEC inhibit	Jurkat tox 60K	Fibroblast inh	H69AR growth 86K
Cc1nc([N+](=O)[O-])c(Br)n1CC(=O)c1ccccc1	77	x	87	35*
Cc1cc(C(=O)CSc2nnc(-c3cccc(F)c3)n2N)c(C)n1Cc1ccc2c(c1)OCO2	x	37*	x	x
CN(C(=S)Nc1ccccc1F)C1(c2ccccc2Cl)CCCCC1=O (centres undefined)	92	x	104	96
CCOC(=O)C1=C(C)NC(=O)NC1c1c(OCC(=O)N2CCCCC2)ccc2ccccc12 (centres undefined)	101	0	104	102
COc1cc2c(cc1OC)-c1nnc(-c3ccco3)n1C1(CCCC1)C2	92	x	108	83
CCOc1cccc(-c2nnc3sc(-c4cccs4)nn23)c1	92	x	92	33*
COc1ccc(N(CC(=O)N2CCc3ccccc3C2)S(=O)(=O)c2c(C)nn(C)c2C)cc1	100	5	95	77
CC(C)NC(=O)c1ccccc1NC(=O)CN(c1ccc2c(c1)OCO2)S(C)(=O)=O	107	-3	101	x
CC(C)OCCCN1C(=O)c2[nH]nc(-c3ccccc3O)c2C1c1cccc(Cl)c1 (centres undefined)	5.7*	8	86	6.5*
COc1ccc(-n2nnnc2SCC#CCO)cc1	54	6	100	18*
COc1cc(NC(=O)Cn2nc(C(F)(F)F)c3c2CCCC3)cc(OC)c1OC	96	x	99	83
CC(C)CC(=O)Nc1ccccc1-c1nnn(CC(=O)N2CCc3ccccc3C2)n1	96	x	103	44
CCOC(=O)Cn1c(=O)oc2cc(S(=O)(=O)N3CCc4ccccc43)ccc21	90	4	90	106
CC1CC(C)CN(Cc2nc(N)nc(Nc3ccc4ccccc4c3)n2)C1 (centres undefined)	50	21	64	12*
N#CC1=C(N)Oc2c(ccc3ccccc23)C1c1cccs1 (centres undefined)	22*	x	53	17*
COc1ccccc1C1C(C(C)=O)=C(C)N=c2s/c(=C\c3cc(OC)c(OC)c(OC)c3)c(=O)n21 (centres undefined)	80	x	93	30*
O=C(Nc1ccc(Cl)c(Cl)c1)N(CCCN1CCOCC1)Cc1cccs1	83	x	84	54
CCOc1cc(-c2noc(N)c2C(=O)OC)cc(OCC)c1OCC	100	-1	94	23*
CSc1nnc2n(-c3ccc(C)cc3)c(=O)c3c4c(sc3n12)COC(C(C)C)C4 (centres undefined)	61	-12	37*	36*
Cc1nn2c(NCCCN(C)C)c3c(nc2c1-c1ccccc1)CCC3	56	x	10*	6.6*
Cc1ccc(NC2=C([N+](=O)[O-])CS(=O)(=O)C2)cc1	104	x	97	88
CC(=O)c1cccc(-n2nnnc2SCC(=O)Nc2cccc(NC(=O)c3ccco3)c2)c1	84	5	113	78
CCOC(=O)c1oc2ccc(S(=O)(=O)n3nc(-c4ccc(OC)cc4)cc3N)cc2c1C	74	8	79	27*
CN(C)c1ccccc1C(=O)c1ccccc1N(C)C	59	88*	59	14*
CCc1ccccc1NC(=O)Cn1nnc(-c2cccnc2)n1	95	-10	104	96
SMILES	HUVEC inhibit	Jurkat tox 60K	Fibroblast inh	H69AR growth 86K
O=C(NCCCN1CCCC1=O)c1ccccc1NS(=O)(=O)c1ccc(Br)cc1	88	x	92	89
CCOc1ccc(/C=c2\sc3nc(-c4ccco4)nn3c2=O)cc1OCC	87	0	101	77
CCN(CC)c1ccc(NC(=O)c2ccccc2F)cc1	47	57*	71	26*
COc1ccc2c(=O)c3c(=O)n(Cc4ccco4)c(C4CCCCC4)nc3oc2c1	100	7	101	71
O=C(Nc1ccc2c(c1)CCC2)c1cnn2c1NC(c1ccco1)CC2C(F)(F)F (centres undefined)	55	-4	37*	30*
CCOc1cccc2cc(-c3csc(NC(=O)CCC(=O)N4CCN(C)CC4)n3)c(=O)oc12	78	-1	66	33*
CCc1nc2ccccc2c(=O)n1NC(=O)c1c(O)c2cccc3c2n(c1=O)CCC3	95	4	95	26*
CCOc1ccc(/C(O)=C2/C(=O)C(=O)N(CCCn3ccnc3)C2c2cccs2)cc1Cl (centres undefined)	110	4	97	97
Cc1ccc(S(=O)(=O)N2CCCC2C(=O)Oc2ccccc2)cc1 (centres undefined)	100	-6	96	102
CC(Oc1ccc(Cl)cc1Cl)c1nc(-c2ccc(NC(=O)c3ccncc3)cc2)no1 (centres undefined)	50	x	82	25*
CN1CCN(c2ccc(Cl)cc2NC(=O)C2COc3ccccc3O2)CC1 (centres undefined)	71	x	82	30*
CN(C)c1ncc(C2=C(Cl)C(=O)C(N3CCCC3)=C(Cl)C2=O)s1	23*	x	69	89
CCC(C(=O)O/N=C(\N)c1ccc(C)cc1)c1ccccc1 (centres undefined)	86	x	93	53
O=C(Nc1nc(-c2cccs2)cs1)c1ccc(S(=O)(=O)N2CCCC2)cc1	65	21	86	87
CC(Oc1ccc(Cl)cc1Cl)c1nc(-c2ccc(NC(=O)c3cccnc3)cc2)no1 (centres undefined)	72	0	87	6.3*
CCc1ccc(N2CC(C(=O)Nc3nnc(CC)s3)CC2=O)cc1 (centres undefined)	92	x	97	92
CCOc1ccc(-c2nc(N)ncc2Oc2ccccc2Br)c(O)c1	93	x	88	85
N#C/C(C(N)=O)=c1/ccc2c(c1)N1C3=C(CCCC3)CC3CCCCC31N=2 (centres undefined)	44	7	88	1.9*
Cc1nc(SCC(=O)Nc2c(C)n(C)n(-c3ccccc3)c2=O)[nH]c(=O)c1C	92	x	101	84
COc1ccc(CCNC(=O)C2CCN(Cc3nc(-c4ccccc4F)oc3C)CC2)cc1OC	102	12	104	90
CCOC(=O)c1c(C)[nH]c(C(=O)CSc2nnc(-c3cccs3)n2Cc2ccccc2)c1C	52	x	79	4.9*
CCOc1ccc(NS(=O)(=O)c2ccc(OCC)c3ncccc23)cc1	66	x	76	16*
CC(=O)N1CCc2cc(S(=O)(=O)N3CCOCC3)ccc21	102	x	106	95
Cc1nnc(C)c2c(C)n(C(c3ccccc3)c3ccccc3)c(C)c12	77	x	106	26*
O=C(Cc1ccc(-n2cccc2)cc1)NCc1cccs1	67	71*	61	29*
SMILES	HUVEC inhibit	Jurkat tox 60K	Fibroblast inh	H69AR growth 86K
O=C(c1coc(=O)c(Br)c1)N1CCCc2ccccc21	85	x	85	-0.6*
O=C(c1ccccc1)N1CCC(c2nc(-c3ccc(S(=O)(=O)NCC4CCCO4)cc3)no2)CC1 (centres undefined)	77	x	97	95
COc1ccc(C(=O)Nc2nncs2)cc1S(=O)(=O)N1CC(c2ccccc2)CC1=O (centres undefined)	87	4	93	61
CN(CC(=O)NCc1ccc2c(c1)OCO2)S(=O)(=O)c1ccc(Br)s1	98	x	97	102
O=[N+]([O-])c1cnccc1Nc1ccccc1	96	x	103	92
Cc1cc(C)c2c(=O)n(CC(=O)N3CCC(N4CCCCC4)CC3)sc2n1	105	12	76	103
CCOC(=O)c1oc2ccc(CNC(C)(C)C)c(Cl)c2c1C	101	x	100	65
CCC(C)n1c(=O)c(C(=O)Nc2ccccc2S(N)(=O)=O)c(O)c2ccccc21 (centres undefined)	69	-1	102	27*
